Assay [1] addresses Plasminogen (Homo sapiens, UniProt P00747). Briefly: Inhibition of human plasmin using H-D-Val-Leu-LyspNA (S-2251) peptide as substrate assessed as reduction of enzyme hydrolytic activity. An outline of the steps:
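Plasmin activity was measured with 0.3 mM S-2251 as substrate and read as absorbance at 405 nm. IC50 is the inhibitor concentration cutting absorbance by 50% compared with the inhibitor-free control under the same conditions.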

The target of assay [2] is Plasma kallikrein (Homo sapiens, UniProt P03952). Kind of assay: Inhibition of human plasma kallikerin using H-D-Phe-Pro-Arg-pNA (S-2302) peptide as substrate assessed as reduction of enzyme hydrolytic activity. The procedure, abridged: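 Plasma kallikrein activity on synthetic peptide substrate S-2302 at 0.2 mM, with and without inhibitor. Hydrolysis followed as absorbance at 405 nm. IC50 is the inhibitor concentration giving a 50% drop in absorbance compared with the uninhibited control under the same conditions.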
Sequence of Plasma kallikrein (P03952 20-390 limits assumed): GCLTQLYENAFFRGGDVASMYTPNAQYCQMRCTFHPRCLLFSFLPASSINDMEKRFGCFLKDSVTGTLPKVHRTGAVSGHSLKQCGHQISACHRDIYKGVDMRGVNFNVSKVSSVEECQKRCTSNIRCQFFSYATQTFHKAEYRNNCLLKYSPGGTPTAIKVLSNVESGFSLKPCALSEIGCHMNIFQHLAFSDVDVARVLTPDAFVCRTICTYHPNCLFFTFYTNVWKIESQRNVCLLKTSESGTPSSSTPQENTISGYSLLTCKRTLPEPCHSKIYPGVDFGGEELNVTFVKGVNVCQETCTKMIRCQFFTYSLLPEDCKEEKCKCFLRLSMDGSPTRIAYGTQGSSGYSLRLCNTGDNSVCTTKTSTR
Sequence of Plasma kallikrein (P03952 391-638 limits assumed): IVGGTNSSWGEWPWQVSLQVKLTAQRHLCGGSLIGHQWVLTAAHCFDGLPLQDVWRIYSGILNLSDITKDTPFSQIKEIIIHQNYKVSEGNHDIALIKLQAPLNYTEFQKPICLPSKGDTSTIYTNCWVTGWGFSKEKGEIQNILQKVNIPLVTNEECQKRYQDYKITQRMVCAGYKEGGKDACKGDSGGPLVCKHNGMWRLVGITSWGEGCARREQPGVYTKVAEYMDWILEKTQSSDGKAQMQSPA

Assay [3] concerns the target Urokinase-type plasminogen activator (Homo sapiens, UniProt P00749). Kind of assay: Inhibition of human plasma urokinase using Glu-Gly-Arg-pNA (S-2444) peptide as substrate assessed as reduction of enzyme hydrolytic activity. The procedure, abridged:
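Urokinase hydrolysis of S-2444 at 0.1 mM, monitored by absorbance at 405 nm. IC50 defined as the inhibitor concentration that lowers absorbance by 50% compared with enzyme run under the same conditions without inhibitor.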

Each structure is given as a SMILES string. A value given as a limit tells only on which side of the number the result lay.

Sequence of Plasminogen (P00747 97-580 limits assumed): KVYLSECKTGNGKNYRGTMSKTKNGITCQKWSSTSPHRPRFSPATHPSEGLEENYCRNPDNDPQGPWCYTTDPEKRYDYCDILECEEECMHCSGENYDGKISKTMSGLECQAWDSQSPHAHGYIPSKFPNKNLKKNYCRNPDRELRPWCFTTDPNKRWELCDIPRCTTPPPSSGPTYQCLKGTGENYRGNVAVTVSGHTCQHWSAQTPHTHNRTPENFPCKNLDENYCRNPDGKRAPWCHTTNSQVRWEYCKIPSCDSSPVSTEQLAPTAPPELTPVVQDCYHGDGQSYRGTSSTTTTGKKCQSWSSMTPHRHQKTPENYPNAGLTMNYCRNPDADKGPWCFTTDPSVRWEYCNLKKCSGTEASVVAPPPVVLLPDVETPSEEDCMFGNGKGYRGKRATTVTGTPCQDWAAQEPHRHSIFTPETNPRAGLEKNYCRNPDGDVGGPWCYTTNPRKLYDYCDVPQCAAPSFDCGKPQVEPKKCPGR
Sequence of Plasminogen (P00747 581-810 limits assumed): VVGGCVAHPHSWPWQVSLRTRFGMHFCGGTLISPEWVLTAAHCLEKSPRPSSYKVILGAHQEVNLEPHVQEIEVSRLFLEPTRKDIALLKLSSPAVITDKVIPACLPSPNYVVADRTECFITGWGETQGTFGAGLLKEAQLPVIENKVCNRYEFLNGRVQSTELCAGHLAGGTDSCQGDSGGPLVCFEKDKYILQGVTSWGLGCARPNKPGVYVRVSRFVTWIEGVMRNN

For `Cn1c(CN2C(=O)CN(c3ccc(OCc4ccncc4)c(C(N)=O)c3)C2=O)cc2cnc(C(=O)N[C@H](C#N)CCCCN)nc21`, the results for the IC50 in assay [1], in assay [2] and in assay [3] were 170 µM, greater than 1000 µM and greater than 1000 µM, respectively.
In the case of `Cn1c(CN2CC(=O)N(c3ccc(Oc4ccccc4)cc3)CC2=O)cc2cnc(C(=O)N[C@H](C#N)CCCCN)nc21`, the IC50 in assay [1] is 960 µM; in assay [2], greater than 1000 µM; in assay [3] it was greater than 1000 µM.
As to `CN1CC(=O)N(Cc2cc3cnc(C(=O)N[C@H](C#N)CCCCN)nc3n2C)C1=O`, the half-maximal inhibitory concentration (IC50) in assay [1], in assay [2] and in assay [3] was greater than 1000 µM each time.
On to `Cn1c(CN2C(=O)CN(c3ccc(F)cc3)C2=O)cc2cnc(C(=O)N[C@H](C#N)CCCCN)nc21`, for which the IC50 is 130 µM in assay [1], 740 µM in assay [2] and greater than 1000 µM in assay [3].
For `COc1ccc(N2CC(=O)N(Cc3cc4cnc(C(=O)N[C@H](C#N)CCCCN)nc4n3C)C2=O)cc1`, the half-maximal inhibitory concentration (IC50) is 180 µM in assay [1], greater than 1000 µM in assay [2] and greater than 1000 µM in assay [3].
Regarding `CCCc1ccc(N2CC(=O)N(Cc3cc4cnc(C(=O)N[C@H](C#N)CCCCN)nc4n3C)C2=O)cc1`, the half-inhibitory concentration (IC50) is 330 µM in assay [1], greater than 1000 µM in assay [2] and greater than 1000 µM in assay [3].
Consider `Cn1c(CN2C(=O)CN(c3ccc(S(N)(=O)=O)cc3)C2=O)cc2cnc(C(=O)N[C@H](C#N)CCCCN)nc21`, for which the values for the concentration for half-maximal inhibition (IC50) in assay [1], in assay [2] and in assay [3] were 260 µM, greater than 1000 µM and greater than 400 µM, respectively.
In the same order, the values of `Cn1c(CN2C(=O)CN(c3ccc(C(N)=O)cc3)C2=O)cc2cnc(C(=O)N[C@H](C#N)CCCCN)nc21` are 160 µM, greater than 1000 µM and greater than 1000 µM.
On to `Cn1c(CN2C(=O)CN(c3ccc(C#N)cc3)C2=O)cc2cnc(C(=O)N[C@H](C#N)CCCCN)nc21`, for which the IC50 in assay [1] was 210 µM; in assay [2], greater than 1000 µM; in assay [3] it was greater than 1000 µM.
For the compound `Cn1c(CN2C(=O)CN(c3cccc(S(N)(=O)=O)c3)C2=O)cc2cnc(C(=O)N[C@H](C#N)CCCCN)nc21`, the results for the IC50 in assay [1], in assay [2] and in assay [3] were 220 µM, greater than 1000 µM and greater than 1000 µM, respectively.
Consider `Cn1c(CN2C(=O)CN(c3cccc(C(N)=O)c3)C2=O)cc2cnc(C(=O)N[C@H](C#N)CCCCN)nc21`, for which the figures for the IC50 in assay [1], in assay [2] and in assay [3] were 100 µM, greater than 1000 µM and greater than 1000 µM, respectively.
Consider `Cn1c(CN2C(=O)CN(c3cccc(C#N)c3)C2=O)cc2cnc(C(=O)N[C@H](C#N)CCCCN)nc21`, for which the IC50 is 220 µM in assay [1], greater than 1000 µM in assay [2] and greater than 1000 µM in assay [3].
Regarding `CC(=O)COc1ccc(N2CC(=O)N(Cc3cc4cnc(C(=O)N[C@H](C#N)CCCCN)nc4n3C)C2=O)cc1`, the IC50 was 250 µM in assay [1], greater than 1000 µM in assay [2] and greater than 1000 µM in assay [3].
In the case of `Cn1c(CN2C(=O)CN(c3ccc(OCC(N)=O)cc3)C2=O)cc2cnc(C(=O)N[C@H](C#N)CCCCN)nc21`, the values for the IC50 in assay [1], in assay [2] and in assay [3] were 400 µM, greater than 1000 µM and greater than 1000 µM, respectively.
`Cn1c(CN2C(=O)CN(c3ccc(OCC#N)cc3)C2=O)cc2cnc(C(=O)N[C@H](C#N)CCCCN)nc21`: the half-maximal inhibitory concentration (IC50) in assay [1] was 130 µM; in assay [2], greater than 1000 µM; in assay [3] it was greater than 1000 µM.
For `Cn1c(CN2C(=O)CN(c3ccc(Oc4ccccc4)cc3)C2=O)cc2cnc(C(=O)N[C@H](C#N)CCCCN)nc21`, the IC50 in assay [1] is 51 µM; in assay [2], greater than 1000 µM; in assay [3], greater than 400 µM.
Regarding `COc1ccc(Oc2ccc(N3CC(=O)N(Cc4cc5cnc(C(=O)N[C@H](C#N)CCCCN)nc5n4C)C3=O)cc2)cc1`, the IC50 in assay [1] was 64 µM; in assay [2], greater than 1000 µM; in assay [3] it was greater than 400 µM.
For the compound `Cn1c(CN2C(=O)CN(c3ccc(OCc4ccncc4)cc3)C2=O)cc2cnc(C(=O)N[C@H](C#N)CCCCN)nc21`, the half-inhibitory concentration (IC50) in assay [1] is 87 µM; in assay [2], greater than 1000 µM; in assay [3], greater than 1000 µM.
Regarding `Cn1c(CN2C(=O)CN(c3ccc(Oc4ccc5ncccc5c4)cc3)C2=O)cc2cnc(C(=O)N[C@H](C#N)CCCCN)nc21`, the concentration for half-maximal inhibition (IC50) in assay [1] was greater than 250 µM; in assay [2] it was greater than 1000 µM; in assay [3] it was greater than 400 µM.
As to `Cn1c(CN2C(=O)CN(c3ccc(Oc4ccccc4C(N)=O)cc3)C2=O)cc2cnc(C(=O)N[C@H](C#N)CCCCN)nc21`, the 50% inhibitory concentration (IC50) is 99 µM in assay [1], greater than 1000 µM in assay [2] and greater than 1000 µM in assay [3].
For `Cn1c(CN2C(=O)CN(c3ccc(Oc4ccccc4)c(C(N)=O)c3)C2=O)cc2cnc(C(=O)N[C@H](C#N)CCCCN)nc21`, the figures for the half-inhibitory concentration (IC50) in assay [1], in assay [2] and in assay [3] were 510 µM, greater than 1000 µM and greater than 1000 µM, respectively.

As usually defined, the IC50 is the point on the concentration scale where inhibition reaches its midpoint.

The values are drawn from ChEMBL document CHEMBL3232735, “Pyrrolopyrimidine-inhibitors with hydantoin moiety as spacer can explore P4/S4 interaction on plasmin” (Bioorg Med Chem, 2014).
